Experimental data: ChEMBL document CHEMBL1154352, “Toll-like receptor 7 selective synthetic oligoribonucleotide agonists: synthesis and structure-activity relationship studies” (J Med Chem, 2009)
Activity calls are given as the source filed them. The rule behind the calls is not given here.

Legend:
PBMC [1] = assay: Immunomodulatory activity in human PBMC assessed as induction of IFN-alpha at 100 ug/ml after 24 hrs
PBMC [2] = assay: Immunomodulatory activity in human PBMC assessed as induction of IL12 at 100 ug/ml after 24 hrs; type: functional, cell-based
Method in brief: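 Human PBMCs plated at 5 × 10^6 cells/mL; compounds dissolved in PBS added at various concentrations, 37 °C for 24 h. Supernatant cytokines/chemokines quantified with human Luminex multiplex kit.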

[3] = target: Toll-like receptor 3 (Homo sapiens) (UniProt O15455); assay: Activation of human TLR3 expressed in HEK293 assessed as induction of NF-kappaB activity reporter gene assay; type: cell-based
[4] = Metabolic stability in human serum assessed as full length product remaining after 10 mins by HPLC; type: ADME, cell-free; conditions: read-out: Stability
Method in brief: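 About 0.5 A260 units compound in 1% human serum in PBS, 37 °C; aliquot taken at 10 min, analysed by anion-exchange HPLC for percent intact full-length product.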

[5] = target: T1, Toll-like receptor 8 (Homo sapiens) (UniProt Q9NR97); assay: Activation of human TLR8 expressed in HEK293XL assessed as fold induction of NF-kappaB activity at 50 ug/ml after 18 hrs by reporter gene assay relative to control
T1 sequence (whole entry): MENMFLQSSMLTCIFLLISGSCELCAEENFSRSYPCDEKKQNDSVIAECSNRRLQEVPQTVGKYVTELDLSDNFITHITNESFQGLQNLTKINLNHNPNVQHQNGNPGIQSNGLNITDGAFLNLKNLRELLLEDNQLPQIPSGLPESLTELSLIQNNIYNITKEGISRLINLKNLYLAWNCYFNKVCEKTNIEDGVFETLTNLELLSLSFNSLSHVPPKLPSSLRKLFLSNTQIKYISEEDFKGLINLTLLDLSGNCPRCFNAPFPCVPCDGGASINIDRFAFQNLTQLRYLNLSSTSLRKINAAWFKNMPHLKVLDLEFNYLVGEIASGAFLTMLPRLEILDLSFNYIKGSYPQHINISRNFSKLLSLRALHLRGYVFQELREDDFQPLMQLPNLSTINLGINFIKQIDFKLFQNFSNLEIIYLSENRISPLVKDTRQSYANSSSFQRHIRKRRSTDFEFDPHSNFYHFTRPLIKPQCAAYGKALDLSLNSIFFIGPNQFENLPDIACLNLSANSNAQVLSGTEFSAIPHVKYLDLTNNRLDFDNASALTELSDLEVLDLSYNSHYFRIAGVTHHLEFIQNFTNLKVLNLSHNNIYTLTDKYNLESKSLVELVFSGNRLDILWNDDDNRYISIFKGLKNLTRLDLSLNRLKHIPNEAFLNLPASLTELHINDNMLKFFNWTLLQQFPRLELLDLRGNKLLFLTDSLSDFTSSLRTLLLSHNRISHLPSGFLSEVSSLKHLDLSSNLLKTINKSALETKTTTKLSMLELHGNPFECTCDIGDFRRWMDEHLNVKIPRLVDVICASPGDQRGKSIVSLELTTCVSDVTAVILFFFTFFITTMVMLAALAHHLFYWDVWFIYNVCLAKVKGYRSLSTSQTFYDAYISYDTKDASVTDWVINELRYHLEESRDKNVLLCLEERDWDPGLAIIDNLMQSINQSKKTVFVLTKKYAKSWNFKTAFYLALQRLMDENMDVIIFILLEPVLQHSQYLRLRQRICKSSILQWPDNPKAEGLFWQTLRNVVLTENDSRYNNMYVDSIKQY
Method in brief: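 HEK293 cells stably expressing human TLR7 or TLR8, transiently transfected with SEAP reporter plasmid; medium replaced, SIMRA compounds added, 18 h incubation. Supernatant SEAP measured by QuantiBlue; expressed as fold increase in NF-κB activity over PBS control. Tabulated data at 50 μg/mL, representative of three independent experiments.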

Splenocyte [6] = assay: Immunomodulatory activity in C57BL/6 mouse splenocytes bearing TLR7 receptor assessed as IL6 release at 100 ug/ml after 24 hrs by ELISA; type: functional, cell-based
Method in brief: (§1)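 C57BL/6 splenocytes in RPMI 1640 with 10% FBS, penicillin/streptomycin, 2 mM L-glutamine, plated at 5 × 10^6 cells/mL; compounds in PBS added, 37 °C for 24 h. Supernatant IL-12 and IL-6 by ELISA; representative of three independent experiments.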

Splenocyte [7] = assay: Immunomodulatory activity in C57BL/6 mouse splenocytes bearing TLR7 receptor assessed as IL12 release at 100 ug/ml after 24 hrs by ELISA; type: functional, cell-based
Method in brief: as §1

Homo sapiens = organism: Homo sapiens; assay: Ratio of human TLR7 activity to human TLR8 activity
Method in brief: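 TLR7/TLR8 ratio computed from fold NF-κB (SEAP reporter) activation in HEK293 cells stably expressing human TLR7 versus TLR8, compounds at 50 μg/mL, 18 h exposure; representative of three independent experiments.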

Chain of Toll-like receptor 3 (Homo sapiens) (O15455 whole entry): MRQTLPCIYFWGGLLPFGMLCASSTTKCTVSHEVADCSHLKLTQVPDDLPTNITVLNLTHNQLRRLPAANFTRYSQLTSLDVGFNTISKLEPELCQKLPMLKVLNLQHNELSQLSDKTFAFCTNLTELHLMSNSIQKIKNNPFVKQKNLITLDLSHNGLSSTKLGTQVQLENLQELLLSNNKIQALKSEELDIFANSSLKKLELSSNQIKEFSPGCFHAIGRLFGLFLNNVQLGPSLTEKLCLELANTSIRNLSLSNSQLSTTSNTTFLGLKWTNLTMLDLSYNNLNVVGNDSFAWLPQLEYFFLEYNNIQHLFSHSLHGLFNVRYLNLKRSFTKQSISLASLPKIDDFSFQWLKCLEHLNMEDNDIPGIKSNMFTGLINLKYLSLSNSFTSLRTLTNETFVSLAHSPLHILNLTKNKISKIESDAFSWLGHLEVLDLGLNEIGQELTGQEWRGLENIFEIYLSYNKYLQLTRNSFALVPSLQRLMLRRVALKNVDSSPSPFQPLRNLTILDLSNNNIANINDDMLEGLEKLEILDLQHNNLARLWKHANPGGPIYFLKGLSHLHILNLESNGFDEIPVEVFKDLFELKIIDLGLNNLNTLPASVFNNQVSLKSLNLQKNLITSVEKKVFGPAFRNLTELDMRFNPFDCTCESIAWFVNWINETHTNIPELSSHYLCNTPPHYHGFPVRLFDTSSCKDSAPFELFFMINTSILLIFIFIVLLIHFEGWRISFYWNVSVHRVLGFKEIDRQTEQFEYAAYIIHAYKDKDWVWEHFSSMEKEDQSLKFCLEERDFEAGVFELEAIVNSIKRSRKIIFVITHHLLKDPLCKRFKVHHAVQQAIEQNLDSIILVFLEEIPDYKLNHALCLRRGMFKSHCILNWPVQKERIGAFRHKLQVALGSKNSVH

In the case of `Nc1ccn([C@@H]2O[C@H](COP(=O)(S)O[C@H]3[C@@H](O)[C@H](n4ccc5c(=O)[nH]c(N)nc54)O[C@@H]3CO[C@H]3[C@@H](O)[C@H](n4cnc5c(N)ncnc54)O[C@@H]3COP(=O)(S)O[C@H]3[C@@H](O)[C@H](n4ccc5c(=O)[nH]c(N)nc54)O[C@@H]3COP(=O)(S)O[C@H]3[C@@H](O)[C@H](n4ccc(=O)[nH]c4=O)O[C@@H]3COP(=O)(S)O[C@H]3[C@@H](O)[C@H](n4ccc(N)nc4=O)O[C@@H]3COP(=O)(S)O[C@H]3[C@@H](O)[C@H](n4ccc5c(=O)[nH]c(N)nc54)O[C@@H]3COP(=O)(S)O[C@H]3[C@@H](O)[C@H](n4ccc(=O)[nH]c4=O)O[C@@H]3COP(=O)(S)O[C@H]3[C@@H](O)[C@H](n4ccc(=O)[nH]c4=O)O[C@@H]3CO)[C@@H](OP(=O)(S)OC[C@H]3O[C@@H](n4ccc(=O)[nH]c4=O)[C@H](O)[C@@H]3OP(=O)(S)OC[C@H]3O[C@@H](n4ccc(=O)[nH]c4=O)[C@H](O)[C@@H]3OP(=O)(S)OCC(O)COP(=O)(S)O[C@H]3[C@@H](O)[C@H](n4ccc(=O)[nH]c4=O)O[C@@H]3COP(=O)(S)O[C@H]3[C@@H](O)[C@H](n4ccc(=O)[nH]c4=O)O[C@@H]3COP(=O)(S)O[C@H]3[C@@H](O)[C@H](n4ccc(N)nc4=O)O[C@@H]3COP(=O)(S)O[C@H]3[C@@H](O)[C@H](n4ccc5c(=O)[nH]c(N)nc54)O[C@@H]3CO[C@H]3[C@@H](O)[C@H](n4cnc5c(N)ncnc54)O[C@@H]3COP(=O)(S)O[C@H]3[C@@H](O)[C@H](n4ccc5c(=O)[nH]c(N)nc54)O[C@@H]3COP(=O)(S)O[C@H]3[C@@H](O)[C@H](n4ccc(=O)[nH]c4=O)O[C@@H]3COP(=O)(S)O[C@H]3[C@@H](O)[C@H](n4ccc(N)nc4=O)O[C@@H]3COP(=O)(S)O[C@H]3[C@@H](O)[C@H](n4ccc5c(=O)[nH]c(N)nc54)O[C@@H]3COP(=O)(S)O[C@H]3[C@@H](O)[C@H](n4ccc(=O)[nH]c4=O)O[C@@H]3COP(=O)(S)O[C@H]3[C@@H](O)[C@H](n4ccc(=O)[nH]c4=O)O[C@@H]3CO)[C@H]2O)c(=O)n1` (some centres undefined), the IFN-alpha (PBMC [1]) is reported as 145 pg/mL, the Activity (PBMC [2]) is reported as 1370 pg/mL and the Activity [3] is reported as “inactive”. The remaining at 10 min [4] was 83%, the fold change (FC) [5] was 0.4 and the Activity (Splenocyte [6]) was “Active”. The Activity (Splenocyte [7]) was “Active” and the Ratio (Homo sapiens) was 66.8.
With `Nc1ccn([C@@H]2O[C@H](COP(=O)(S)O[C@H]3[C@@H](O)[C@H](n4cnc5c(N)ncnc54)O[C@@H]3COP(=O)(S)O[C@H]3[C@@H](O)[C@H](n4cnc5c(N)ncnc54)O[C@@H]3CO)[C@@H](OP(=O)(S)OC[C@H]3O[C@@H](n4ccc(=O)[nH]c4=O)[C@H](O)[C@@H]3OP(=O)(S)OC[C@H]3O[C@@H](n4ccc5c(=O)[nH]c(N)nc54)[C@H](O)[C@@H]3OP(=O)(S)OC[C@H]3O[C@@H](n4cnc5c(N)ncnc54)[C@H](O)[C@@H]3OP(=O)(S)OC[C@H]3O[C@@H](n4ccc(N)nc4=O)[C@H](O)[C@@H]3OP(=O)(S)OC[C@H]3O[C@@H](n4ccc5c(=O)[nH]c(N)nc54)[C@H](O)[C@@H]3OP(=O)(S)OC[C@H]3O[C@@H](n4ccc(N)nc4=O)[C@H](O)[C@@H]3OP(=O)(S)OC[C@H]3O[C@@H](n4ccc(=O)[nH]c4=O)[C@H](O)[C@@H]3OP(=O)(S)OC[C@H]3O[C@@H](n4ccc(=O)[nH]c4=O)[C@H](O)[C@@H]3OP(=O)(S)OCC(O)COP(=O)(S)O[C@H]3[C@@H](O)[C@H](n4ccc(=O)[nH]c4=O)O[C@@H]3COP(=O)(S)O[C@H]3[C@@H](O)[C@H](n4ccc(=O)[nH]c4=O)O[C@@H]3COP(=O)(S)O[C@H]3[C@@H](O)[C@H](n4ccc(N)nc4=O)O[C@@H]3COP(=O)(S)O[C@H]3[C@@H](O)[C@H](n4ccc5c(=O)[nH]c(N)nc54)O[C@@H]3COP(=O)(S)O[C@H]3[C@@H](O)[C@H](n4ccc(N)nc4=O)O[C@@H]3COP(=O)(S)O[C@H]3[C@@H](O)[C@H](n4cnc5c(N)ncnc54)O[C@@H]3COP(=O)(S)O[C@H]3[C@@H](O)[C@H](n4ccc5c(=O)[nH]c(N)nc54)O[C@@H]3COP(=O)(S)O[C@H]3[C@@H](O)[C@H](n4ccc(=O)[nH]c4=O)O[C@@H]3COP(=O)(S)O[C@H]3[C@@H](O)[C@H](n4ccc(N)nc4=O)O[C@@H]3COP(=O)(S)O[C@H]3[C@@H](O)[C@H](n4cnc5c(N)ncnc54)O[C@@H]3COP(=O)(S)O[C@H]3[C@@H](O)[C@H](n4cnc5c(N)ncnc54)O[C@@H]3CO)[C@H]2O)c(=O)n1` (some centres undefined) the IFN-alpha (PBMC [1]) was 292 pg/mL, the Activity (PBMC [2]) was 250 pg/mL and the Activity [3] was “inactive”. The remaining at 10 min [4] was 87%, the fold change (FC) [5] was 0.4 and the Activity (Splenocyte [6]) was “Active”. The Activity (Splenocyte [7]) was “Active” and the Ratio (Homo sapiens) was 53.8.
For `Nc1ccn([C@@H]2O[C@H](CO[C@H]3[C@@H](O)[C@H](n4cnc5c(N)ncnc54)O[C@@H]3COP(=O)(S)O[C@H]3[C@@H](O)[C@H](n4ccc5c(=O)[nH]c(N)nc54)O[C@@H]3COP(=O)(S)O[C@H]3[C@@H](O)[C@H](n4ccc(=O)[nH]c4=O)O[C@@H]3COP(=O)(S)O[C@H]3[C@@H](O)[C@H](n4cnc5c(N)ncnc54)O[C@@H]3COP(=O)(S)O[C@H]3[C@@H](O)[C@H](n4ccc5c(=O)[nH]c(N)nc54)O[C@@H]3COP(=O)(S)O[C@H]3[C@@H](O)[C@H](n4ccc(=O)[nH]c4=O)O[C@@H]3CO)[C@@H](OP(=O)(S)OC[C@H]3O[C@@H](n4ccc5c(=O)[nH]c(N)nc54)[C@H](O)[C@@H]3OP(=O)(S)OC[C@H]3O[C@@H](n4cnc5c(N)ncnc54)[C@H](O)[C@@H]3OP(=O)(S)OC[C@H]3O[C@@H](n4ccc(=O)[nH]c4=O)[C@H](O)[C@@H]3OP(=O)(S)OC[C@H]3O[C@@H](n4ccc(=O)[nH]c4=O)[C@H](O)[C@@H]3OP(=O)(S)OCC(O)COP(=O)(S)O[C@H]3[C@@H](O)[C@H](n4ccc(=O)[nH]c4=O)O[C@@H]3COP(=O)(S)O[C@H]3[C@@H](O)[C@H](n4ccc(=O)[nH]c4=O)O[C@@H]3COP(=O)(S)O[C@H]3[C@@H](O)[C@H](n4cnc5c(N)ncnc54)O[C@@H]3COP(=O)(S)O[C@H]3[C@@H](O)[C@H](n4ccc5c(=O)[nH]c(N)nc54)O[C@@H]3COP(=O)(S)O[C@H]3[C@@H](O)[C@H](n4ccc(N)nc4=O)O[C@@H]3CO[C@H]3[C@@H](O)[C@H](n4cnc5c(N)ncnc54)O[C@@H]3COP(=O)(S)O[C@H]3[C@@H](O)[C@H](n4ccc5c(=O)[nH]c(N)nc54)O[C@@H]3COP(=O)(S)O[C@H]3[C@@H](O)[C@H](n4ccc(=O)[nH]c4=O)O[C@@H]3COP(=O)(S)O[C@H]3[C@@H](O)[C@H](n4cnc5c(N)ncnc54)O[C@@H]3COP(=O)(S)O[C@H]3[C@@H](O)[C@H](n4ccc5c(=O)[nH]c(N)nc54)O[C@@H]3COP(=O)(S)O[C@H]3[C@@H](O)[C@H](n4ccc(=O)[nH]c4=O)O[C@@H]3CO)[C@H]2O)c(=O)n1` (some centres undefined), the IFN-alpha (PBMC [1]) was 183 pg/mL, the Activity (PBMC [2]) was 102 pg/mL and the Activity [3] was “inactive”. The remaining at 10 min [4] was 84%, the fold change (FC) [5] was 1.6 and the Activity (Splenocyte [6]) was “Active”. The Activity (Splenocyte [7]) was “Active” and the Ratio (Homo sapiens) was 10.9.
